Reference: ChEMBL document CHEMBL1152541, “Staurosporine tethered peptide ligands that target cAMP-dependent protein kinase (PKA): optimization and selectivity profiling” (Bioorg Med Chem, 2009)
Values belong to the compound of their own block, whether it stands above or below them. *1 amine or outer side, *2 acyl side, *3 side chain or, on linkers, in order; H or OH if unused. Where a SMILES comes first, the peptide text is derived from it. Bridges are numbered along the chain shown (N, C = ends). [ ]: non-standard residue; d: D form. The star is where a group is joined. Staurosporine = CO[C@@H]1[C@H](N(C)*)C[C@H]2O[C@]1(C)n1c3ccccc3c3c4c(c5c6ccccc6n2c5c31)C(=O)NC4; Suc = O=C(CCC(=O)[*:2])[*:1]; Dap = NC[C@H](N)C(=O)O; βAla = NCCC(=O)O

Columns and labels:
[1] = target: Mitogen-activated protein kinase 3 (Homo sapiens) (UniProt P27361); assay: Binding affinity to human ERK1 at 500 nM by cell-based competition binding assay relative to control in presence of DTT
In short: (§1)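 Commercial (Ambit) competitive kinase-binding panel of 90 kinases measured the binding profile. Run under reducing conditions of 7.5 mM DTT. Binding is expressed relative to control.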

[2] = target: Tyrosine-protein kinase JAK2 (Homo sapiens) (UniProt O60674); assay: Binding affinity to human JAK2 kinase domain 2 at 500 nM by cell-based competition binding assay relative to control in presence of DTT
In short: (§2)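 Competition binding screen (Ambit) across a panel of 90 kinases, scoring test ligand displacement of each kinase's binding relative to control. The screen ran under reducing conditions with 7.5 mM DTT.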

[3] = target: Atypical kinase COQ8A, mitochondrial (Homo sapiens) (UniProt Q8NI60); assay: Binding affinity to human ADCK3 at 500 nM by cell-based competition binding assay relative to control in presence of DTT
In short: (§3)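 Kinase binding profiling ran on a commercial (Ambit) competitive binding screen against a panel of 90 kinases. The screen used reducing conditions with 7.5 mM DTT. To withstand the DTT, the bivalent ligand was tested as its amide isostere, with the disulfide replaced. A staurosporine derivative carrying a 3 β-alanine linker was run as the reference compound.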

[4] = target: T1, Bone morphogenetic protein receptor type-2 (Homo sapiens) (UniProt Q13873); assay: Binding affinity to human BMPR2 at 200 nM by cell-based competition binding assay relative to control in presence of DTT; in short: as §3
T1 sequence (whole entry): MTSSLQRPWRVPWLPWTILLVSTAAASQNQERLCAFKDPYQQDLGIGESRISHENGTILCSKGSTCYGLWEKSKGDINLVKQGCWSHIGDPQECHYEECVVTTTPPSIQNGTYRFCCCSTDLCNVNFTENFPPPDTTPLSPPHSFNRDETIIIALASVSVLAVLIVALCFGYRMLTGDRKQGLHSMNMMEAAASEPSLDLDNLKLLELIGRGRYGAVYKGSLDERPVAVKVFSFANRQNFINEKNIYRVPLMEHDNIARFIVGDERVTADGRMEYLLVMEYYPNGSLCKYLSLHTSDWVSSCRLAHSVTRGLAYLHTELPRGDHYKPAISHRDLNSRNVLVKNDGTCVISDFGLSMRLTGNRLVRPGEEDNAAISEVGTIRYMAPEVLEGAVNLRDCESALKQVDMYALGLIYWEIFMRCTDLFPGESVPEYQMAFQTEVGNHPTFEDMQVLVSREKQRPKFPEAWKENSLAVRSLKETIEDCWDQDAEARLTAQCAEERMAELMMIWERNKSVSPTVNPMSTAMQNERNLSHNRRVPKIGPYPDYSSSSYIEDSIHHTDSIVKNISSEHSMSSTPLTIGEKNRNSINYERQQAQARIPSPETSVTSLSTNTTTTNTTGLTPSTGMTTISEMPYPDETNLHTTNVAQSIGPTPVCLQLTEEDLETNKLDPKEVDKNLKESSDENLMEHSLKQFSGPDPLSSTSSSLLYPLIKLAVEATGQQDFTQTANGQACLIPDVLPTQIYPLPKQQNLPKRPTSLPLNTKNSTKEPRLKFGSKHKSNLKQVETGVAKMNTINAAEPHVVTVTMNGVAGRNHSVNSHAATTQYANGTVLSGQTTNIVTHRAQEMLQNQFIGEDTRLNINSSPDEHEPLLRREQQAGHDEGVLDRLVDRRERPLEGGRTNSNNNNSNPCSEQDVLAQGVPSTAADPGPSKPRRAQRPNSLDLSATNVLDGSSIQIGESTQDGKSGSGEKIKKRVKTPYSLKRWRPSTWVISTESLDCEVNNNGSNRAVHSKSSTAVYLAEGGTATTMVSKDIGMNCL

[5] = target: RAF proto-oncogene serine/threonine-protein kinase (Homo sapiens) (UniProt P04049); assay: Binding affinity to human RAF1 at 200 nM by cell-based competition binding assay relative to control in presence of DTT
[6] = target: Mast/stem cell growth factor receptor Kit (Homo sapiens) (UniProt P10721); assay: Binding affinity to human KIT at 200 nM by cell-based competition binding assay relative to control in presence of DTT; in short: as §2
[7] = target: Cyclin-dependent kinase 3 (Homo sapiens) (UniProt Q00526); assay: Binding affinity to human CDK3 at 200 nM by cell-based competition binding assay relative to control in presence of DTT; in short: as §3
[8] = target: T2, Testis-specific serine/threonine-protein kinase 1 (Homo sapiens) (UniProt Q9BXA7); assay: Binding affinity to human TSSK1 at 50 nM by cell-based competition binding assay relative to control in presence of DTT
T2 sequence (whole entry): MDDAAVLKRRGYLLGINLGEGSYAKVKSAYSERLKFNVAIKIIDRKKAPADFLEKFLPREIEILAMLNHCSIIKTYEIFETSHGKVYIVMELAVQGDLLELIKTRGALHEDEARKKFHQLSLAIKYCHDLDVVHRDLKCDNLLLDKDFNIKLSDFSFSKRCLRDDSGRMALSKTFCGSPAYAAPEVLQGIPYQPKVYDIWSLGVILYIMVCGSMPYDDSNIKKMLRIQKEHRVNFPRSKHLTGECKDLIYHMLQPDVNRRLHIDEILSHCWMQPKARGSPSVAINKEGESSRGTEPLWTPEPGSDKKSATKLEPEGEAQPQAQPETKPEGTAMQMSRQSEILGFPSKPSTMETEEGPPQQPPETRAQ

[9] = target: Serine/threonine-protein kinase PAK 2 (Homo sapiens) (UniProt Q13177); assay: Binding affinity to human PAK2 at 50 nM by cell-based competition binding assay relative to control in presence of DTT
[10] = target: MAP kinase-activated protein kinase 2 (Homo sapiens) (UniProt P49137); assay: Binding affinity to human MAPKAPK2 at 50 nM by cell-based competition binding assay relative to control in presence of DTT; in short: as §2
[11] = target: T3, Serine/threonine-protein kinase Chk1 (Homo sapiens) (UniProt O14757); assay: Binding affinity to human CHEK1 at 50 nM by cell-based competition binding assay relative to control in presence of DTT; in short: as §1
T3 sequence (whole entry): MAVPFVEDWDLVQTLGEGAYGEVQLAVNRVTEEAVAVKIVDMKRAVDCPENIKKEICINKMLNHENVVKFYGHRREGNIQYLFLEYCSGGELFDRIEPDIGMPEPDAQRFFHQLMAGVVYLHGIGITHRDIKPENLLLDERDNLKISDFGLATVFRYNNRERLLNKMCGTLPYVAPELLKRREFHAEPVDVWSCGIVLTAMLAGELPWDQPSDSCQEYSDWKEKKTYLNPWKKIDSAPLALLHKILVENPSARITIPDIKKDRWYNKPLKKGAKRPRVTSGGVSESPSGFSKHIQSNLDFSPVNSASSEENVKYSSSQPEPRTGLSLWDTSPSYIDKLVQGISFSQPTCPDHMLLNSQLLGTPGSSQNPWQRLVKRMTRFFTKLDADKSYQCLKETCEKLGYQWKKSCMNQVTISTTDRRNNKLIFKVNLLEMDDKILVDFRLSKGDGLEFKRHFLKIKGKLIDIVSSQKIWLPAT

Chain of Cyclin-dependent kinase 3 (Homo sapiens) (Q00526 whole entry, looked up): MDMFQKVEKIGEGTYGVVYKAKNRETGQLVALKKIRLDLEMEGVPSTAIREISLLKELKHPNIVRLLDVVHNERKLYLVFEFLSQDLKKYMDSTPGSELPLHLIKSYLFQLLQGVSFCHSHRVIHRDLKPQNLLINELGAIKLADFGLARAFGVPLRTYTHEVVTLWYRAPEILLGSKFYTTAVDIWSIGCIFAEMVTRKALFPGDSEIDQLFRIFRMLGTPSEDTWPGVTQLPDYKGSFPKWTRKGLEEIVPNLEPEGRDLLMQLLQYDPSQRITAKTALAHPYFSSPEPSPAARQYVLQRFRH
Chain of RAF proto-oncogene serine/threonine-protein kinase (Homo sapiens) (P04049 whole entry): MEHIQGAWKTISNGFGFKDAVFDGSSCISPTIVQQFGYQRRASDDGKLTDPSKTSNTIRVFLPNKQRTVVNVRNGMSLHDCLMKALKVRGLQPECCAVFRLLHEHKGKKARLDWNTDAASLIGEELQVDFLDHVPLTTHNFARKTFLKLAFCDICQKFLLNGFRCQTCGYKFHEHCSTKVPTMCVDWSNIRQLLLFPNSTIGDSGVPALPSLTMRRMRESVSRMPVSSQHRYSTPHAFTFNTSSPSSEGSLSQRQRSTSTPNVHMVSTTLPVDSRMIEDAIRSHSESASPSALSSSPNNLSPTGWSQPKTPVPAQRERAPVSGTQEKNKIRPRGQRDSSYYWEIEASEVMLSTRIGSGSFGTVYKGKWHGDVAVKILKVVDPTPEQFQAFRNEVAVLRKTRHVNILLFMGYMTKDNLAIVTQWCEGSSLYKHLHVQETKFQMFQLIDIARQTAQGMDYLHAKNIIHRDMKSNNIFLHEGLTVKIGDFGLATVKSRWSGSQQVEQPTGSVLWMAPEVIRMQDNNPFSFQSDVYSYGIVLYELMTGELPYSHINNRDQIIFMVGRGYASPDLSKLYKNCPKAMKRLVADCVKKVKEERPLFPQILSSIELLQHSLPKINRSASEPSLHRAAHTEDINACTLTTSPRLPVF
Chain of Mast/stem cell growth factor receptor Kit (Homo sapiens) (P10721 whole entry): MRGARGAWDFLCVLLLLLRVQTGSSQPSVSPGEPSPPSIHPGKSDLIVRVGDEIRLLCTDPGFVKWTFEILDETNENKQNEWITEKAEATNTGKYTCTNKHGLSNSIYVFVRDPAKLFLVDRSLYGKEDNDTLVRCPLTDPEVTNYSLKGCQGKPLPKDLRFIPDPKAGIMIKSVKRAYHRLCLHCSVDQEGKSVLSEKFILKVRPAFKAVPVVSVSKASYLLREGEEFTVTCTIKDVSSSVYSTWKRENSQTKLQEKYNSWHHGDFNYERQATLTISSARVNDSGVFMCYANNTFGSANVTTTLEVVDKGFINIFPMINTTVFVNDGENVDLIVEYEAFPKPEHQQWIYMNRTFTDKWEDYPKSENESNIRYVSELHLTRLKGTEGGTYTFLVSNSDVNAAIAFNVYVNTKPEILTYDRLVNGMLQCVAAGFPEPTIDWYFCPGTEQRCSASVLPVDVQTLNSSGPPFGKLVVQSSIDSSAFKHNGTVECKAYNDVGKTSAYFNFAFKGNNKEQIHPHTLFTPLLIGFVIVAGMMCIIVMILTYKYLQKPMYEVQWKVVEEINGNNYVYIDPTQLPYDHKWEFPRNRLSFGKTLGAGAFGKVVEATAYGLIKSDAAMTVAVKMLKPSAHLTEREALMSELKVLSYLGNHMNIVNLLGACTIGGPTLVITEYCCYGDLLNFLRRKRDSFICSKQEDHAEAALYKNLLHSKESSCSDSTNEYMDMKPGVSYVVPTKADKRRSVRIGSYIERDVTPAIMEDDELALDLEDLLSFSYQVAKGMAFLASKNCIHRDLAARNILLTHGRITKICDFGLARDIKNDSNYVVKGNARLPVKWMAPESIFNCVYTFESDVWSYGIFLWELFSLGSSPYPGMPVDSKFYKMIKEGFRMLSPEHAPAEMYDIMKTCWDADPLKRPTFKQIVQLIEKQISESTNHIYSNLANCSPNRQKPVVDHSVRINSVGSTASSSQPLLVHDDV
Chain of Serine/threonine-protein kinase PAK 2 (Homo sapiens) (Q13177 whole entry): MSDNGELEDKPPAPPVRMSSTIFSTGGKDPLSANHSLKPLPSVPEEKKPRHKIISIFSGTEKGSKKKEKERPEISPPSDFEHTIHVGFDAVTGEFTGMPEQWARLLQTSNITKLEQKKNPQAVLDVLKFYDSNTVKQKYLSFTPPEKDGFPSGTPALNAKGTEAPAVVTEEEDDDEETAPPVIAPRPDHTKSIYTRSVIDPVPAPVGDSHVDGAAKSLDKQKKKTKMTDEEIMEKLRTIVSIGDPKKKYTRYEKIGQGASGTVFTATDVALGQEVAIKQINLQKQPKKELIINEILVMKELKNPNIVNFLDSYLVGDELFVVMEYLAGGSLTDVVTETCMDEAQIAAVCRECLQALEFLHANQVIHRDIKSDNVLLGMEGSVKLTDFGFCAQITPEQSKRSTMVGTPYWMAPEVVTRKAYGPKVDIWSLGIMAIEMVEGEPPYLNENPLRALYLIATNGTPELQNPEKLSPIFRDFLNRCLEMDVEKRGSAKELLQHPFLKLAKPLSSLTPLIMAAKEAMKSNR
Chain of Tyrosine-protein kinase JAK2 (Homo sapiens) (O60674 whole entry, the tested form may be a part): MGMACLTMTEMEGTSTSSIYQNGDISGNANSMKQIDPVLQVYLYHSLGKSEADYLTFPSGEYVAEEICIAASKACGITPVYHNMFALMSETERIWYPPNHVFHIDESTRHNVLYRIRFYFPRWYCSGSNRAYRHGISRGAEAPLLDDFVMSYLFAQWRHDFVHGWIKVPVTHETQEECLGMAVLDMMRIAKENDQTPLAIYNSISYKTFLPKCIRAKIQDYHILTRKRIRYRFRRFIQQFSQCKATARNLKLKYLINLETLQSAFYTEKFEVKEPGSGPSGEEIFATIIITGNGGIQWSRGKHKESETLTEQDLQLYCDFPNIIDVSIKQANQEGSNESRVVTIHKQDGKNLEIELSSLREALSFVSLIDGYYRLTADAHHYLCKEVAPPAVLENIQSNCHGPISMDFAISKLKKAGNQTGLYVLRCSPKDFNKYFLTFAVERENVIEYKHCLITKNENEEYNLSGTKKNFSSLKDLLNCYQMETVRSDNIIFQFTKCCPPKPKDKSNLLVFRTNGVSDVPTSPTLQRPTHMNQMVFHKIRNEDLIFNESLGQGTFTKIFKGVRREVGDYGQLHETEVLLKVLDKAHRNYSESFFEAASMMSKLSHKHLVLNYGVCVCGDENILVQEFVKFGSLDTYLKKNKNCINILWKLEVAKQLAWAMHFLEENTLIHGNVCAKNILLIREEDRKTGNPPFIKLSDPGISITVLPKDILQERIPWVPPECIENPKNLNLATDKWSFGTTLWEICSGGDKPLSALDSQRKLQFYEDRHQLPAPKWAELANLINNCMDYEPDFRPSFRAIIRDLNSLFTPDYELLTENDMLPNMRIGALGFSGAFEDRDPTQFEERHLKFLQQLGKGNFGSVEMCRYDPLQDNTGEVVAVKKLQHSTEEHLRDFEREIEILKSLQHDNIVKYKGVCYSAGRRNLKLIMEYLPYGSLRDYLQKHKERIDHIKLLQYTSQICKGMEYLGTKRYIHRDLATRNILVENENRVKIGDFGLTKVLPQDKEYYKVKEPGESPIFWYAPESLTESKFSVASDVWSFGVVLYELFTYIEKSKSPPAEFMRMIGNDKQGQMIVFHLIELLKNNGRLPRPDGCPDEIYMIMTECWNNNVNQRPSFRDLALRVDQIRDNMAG
Chain of Atypical kinase COQ8A, mitochondrial (Homo sapiens) (Q8NI60 163-647 limits assumed): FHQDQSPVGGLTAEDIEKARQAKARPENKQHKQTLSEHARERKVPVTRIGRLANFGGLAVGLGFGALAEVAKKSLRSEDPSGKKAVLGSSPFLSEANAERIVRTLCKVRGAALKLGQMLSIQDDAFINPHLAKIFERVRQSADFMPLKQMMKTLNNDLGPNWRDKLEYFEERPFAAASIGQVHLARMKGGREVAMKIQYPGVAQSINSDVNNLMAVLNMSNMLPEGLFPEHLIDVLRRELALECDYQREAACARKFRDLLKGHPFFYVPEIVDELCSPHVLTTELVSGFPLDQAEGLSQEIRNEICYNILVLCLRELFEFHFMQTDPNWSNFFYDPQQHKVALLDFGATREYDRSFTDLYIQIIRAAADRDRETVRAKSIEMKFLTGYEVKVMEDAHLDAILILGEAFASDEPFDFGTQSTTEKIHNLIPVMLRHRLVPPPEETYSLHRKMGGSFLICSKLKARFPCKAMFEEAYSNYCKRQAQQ
Chain of MAP kinase-activated protein kinase 2 (Homo sapiens) (P49137 whole entry, looked up): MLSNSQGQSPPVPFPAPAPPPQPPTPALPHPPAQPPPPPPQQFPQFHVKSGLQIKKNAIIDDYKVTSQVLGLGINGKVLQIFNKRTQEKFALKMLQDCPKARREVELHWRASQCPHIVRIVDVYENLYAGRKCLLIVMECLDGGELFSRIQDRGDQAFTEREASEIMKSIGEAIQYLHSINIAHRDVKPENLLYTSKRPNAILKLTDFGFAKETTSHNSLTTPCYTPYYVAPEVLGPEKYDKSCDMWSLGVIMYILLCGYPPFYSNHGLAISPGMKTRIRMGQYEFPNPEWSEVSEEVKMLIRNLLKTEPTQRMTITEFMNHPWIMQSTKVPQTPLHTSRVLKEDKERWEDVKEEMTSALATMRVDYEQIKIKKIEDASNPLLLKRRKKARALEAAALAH
Chain of Mitogen-activated protein kinase 3 (Homo sapiens) (P27361 whole entry): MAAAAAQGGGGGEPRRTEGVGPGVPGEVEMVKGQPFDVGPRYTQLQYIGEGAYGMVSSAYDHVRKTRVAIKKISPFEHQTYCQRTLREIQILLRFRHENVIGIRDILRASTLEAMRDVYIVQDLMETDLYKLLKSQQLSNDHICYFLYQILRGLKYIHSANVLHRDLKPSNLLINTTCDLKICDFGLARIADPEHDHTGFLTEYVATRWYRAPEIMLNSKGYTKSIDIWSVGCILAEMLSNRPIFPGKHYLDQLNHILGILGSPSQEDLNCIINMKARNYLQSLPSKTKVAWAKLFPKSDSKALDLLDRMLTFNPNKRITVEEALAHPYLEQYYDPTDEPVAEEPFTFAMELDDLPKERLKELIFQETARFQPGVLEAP

Activity [1]: 100% | Activity [2]: 2.4% | Activity [3]: 91%
SMILES: CO[C@@H]1[C@H](N(C)C(=O)CCC(=O)NCCC(=O)NCCC(=O)NCCC(N)=O)C[C@H]2O[C@]1(C)n1c3ccccc3c3c4c(c5c6ccccc6n2c5c31)C(=O)NC4

Activity [4]: 93% | Activity [5]: 89% | Activity [6]: 39% | Activity [7]: 100%
SMILES: CO[C@@H]1[C@H](N(C)C(=O)CCC(=O)NCCC(=O)NCCC(=O)NCCC(=O)NCCC(=O)NCCC(=O)NCCC(=O)NCCC(=O)N[C@H]2CSSC[C@@H](C(=O)NCC(N)=O)NC(=O)CNC(=O)[C@H](Cc3ccccc3)NC(=O)[C@H](C(C)C)NC(=O)[C@H](CCCNC(=N)N)NC(=O)[C@H](Cc3ccccc3)NC(=O)[C@H](C(C)C)NC2=O)C[C@H]2O[C@]1(C)n1c3ccccc3c3c4c(c5c6ccccc6n2c5c31)C(=O)NC4 ({Staurosporine-Suc-βAla-βAla-βAla-βAla-βAla-βAla-βAla}-CVFRVFGCG-NH2; disulfide 1-8)

Activity [8]: 100% | Activity [9]: 72% | Activity [10]: 100% | Activity [11]: 91%
SMILES: CO[C@@H]1[C@H](N(C)C(=O)CCC(=O)NCCC(=O)NCCC(=O)NCCC(=O)NCCC(=O)NCCC(=O)NCCC(=O)NCCC(=O)N[C@H]2CNC(=O)C[C@@H](C(N)=O)NC(=O)CNC(=O)[C@H](Cc3ccccc3)NC(=O)[C@H](C(C)C)NC(=O)[C@H](CCCNC(=N)N)NC(=O)[C@H](Cc3ccccc3)NC(=O)[C@H](C(C)C)NC2=O)C[C@H]2O[C@]1(C)n1c3ccccc3c3c4c(c5c6ccccc6n2c5c31)C(=O)NC4 ({Staurosporine-Suc-βAla-βAla-βAla-βAla-βAla-βAla-βAla}-[Dap]VFRVFGD-NH2; lactam 1-8)
